# Hits are enriched below; roughly 1.3% of the tested compounds scored in any of these assays.
# RBBP9 inhibitor: human RBBP9 inhibitors, primary screen, biochemical, fluorescence polarization, FP-Rh probe, HTS; recombinant RBBP9; inhibition, % at 7.94 µM; 0.2% of 220,000 active; Serine hydrolase RBBP9 (Homo sapiens), O75884;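 active = inhibition above the campaign mean of all tested compounds plus 3 SD, cut at about 14% in these data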;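 note: plate controls were DMSO wells with RBBP9 for no effect and wells lacking RBBP9 protein for full effect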
#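 System: RBBP9 protein | Quantity: 2.5 µM RBBP9 dispensing solution, before mixing | Reagent: FP-Rh probe, 375 nM dispensing solution | Timing: Enzyme-compound preincubation 30 min, then probe labeling 45 min, 25 °C | Measured by: Fluorescence polarization | Read-out: % inhibition | Replication: One well per compound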
# LYPLA1 counter: LYPLA1 inhibitors, primary screen, counter-screen for PME1 inhibitor project, biochemical, fluorescence polarization, FP-Rh probe ABPP. recombinant LYPLA1. inhibition, % at 5.9 µM. 0.16% of 320,000 active;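 active = inhibition above the mean of all tested compounds plus 3 SD, set per campaign, cut at about 14% in these data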;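 note: inhibitors block serine hydrolase probe labeling of LYPLA1 so polarization falls; 0% = enzyme with DMSO and 100% = wells lacking LYPLA1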
# PAD4 FP inh: human PAD4 inhibitors, primary screen, biochemical, fluorescence polarization, 1536-well format; inhibition, % at 6.36 µM; Protein-arginine deiminase type-4 (Homo sapiens), Q9UM07; AID 485272, 2010; 0.41% of 330,000 active; recombinant PAD4, RCA probe fluorescence polarization;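 active = percent inhibition above a cutoff equal to the mean of all tested compounds plus 3 SD, cut at about 15% in these data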;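 note: 0% = PAD4 with RCA probe and DMSO and 100% = probe without PAD4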
# Fam108B inh: mouse Fam108B serine hydrolase inhibitors, primary screen, counter-screen for RBBP9 inhibitor project, biochemical, fluorescence polarization | recombinant Fam108B, FP-Rh probe fluorescence polarization | inhibition, % at 9.51 µM | 0.33% of 300,000 active | AID 1947, 2009;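 active = inhibition above the screen mean inhibition plus 3 SD, computed separately per campaign, cut at about 18% in these data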;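 note: inhibitors lower polarization as less probe binds the enzyme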
# PME-1 primary: PME-1 inhibitors via competitive probe labeling, primary screen, biochemical, fluorescence polarization, FP-Rh probe, HTS; inhibition, % at 5.9 µM; 0.53% of 320,000 active; Protein phosphatase methylesterase 1 (Homo sapiens), Q9Y570; recombinant PME-1;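 active = inhibition above the campaign mean of all compounds plus 3 SD, cut at about 26% in these data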;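 note: competitive labeling of PME-1 active site by serine hydrolase directed probe; 0% = PME-1 with DMSO and 100% = wells lacking PME-1 enzyme; inhibitors block probe labeling so polarization falls and inhibition rises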
# Target sequence (Q9Y570 whole entry, looked up): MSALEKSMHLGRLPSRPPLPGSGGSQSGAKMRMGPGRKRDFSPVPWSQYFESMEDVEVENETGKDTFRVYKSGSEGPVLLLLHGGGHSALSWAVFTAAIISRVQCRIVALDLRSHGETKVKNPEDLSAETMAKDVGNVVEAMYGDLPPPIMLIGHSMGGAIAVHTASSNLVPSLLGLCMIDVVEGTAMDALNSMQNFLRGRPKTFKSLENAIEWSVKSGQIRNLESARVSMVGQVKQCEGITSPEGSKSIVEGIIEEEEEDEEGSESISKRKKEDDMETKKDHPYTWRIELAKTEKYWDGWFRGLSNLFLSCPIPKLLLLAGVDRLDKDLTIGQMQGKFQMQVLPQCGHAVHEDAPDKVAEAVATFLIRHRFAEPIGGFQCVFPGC
# LYPLA2 inh: LYPLA2 inhibitors, primary screen, counter-screen for PME1 inhibitor project, biochemical, fluorescence polarization, FP-Rh probe ABPP; inhibition, % at 5.9 µM; 0.38% of 320,000 active; recombinant LYPLA2; AID 2177, 2009; Acyl-protein thioesterase 2 (Homo sapiens), O95372;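 active = inhibition above the screen-wide mean plus 3 SD, limit set per campaign, cut at about 26% in these data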;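 note: 0% = LYPLA2 with DMSO and 100% = wells lacking LYPLA2 enzyme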
# PAD4 confirm: human PAD4 inhibitors, confirmation, biochemical, fluorescence polarization; shares compounds with PAD4 FP inh; recombinant PAD4, RCA probe fluorescence polarization; inhibition, % at 6.36 µM; 28% of 1,200 active; AID 488796, 2010;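 active = mean inhibition across replicates above the hit cutoff set by the earlier primary screen, cut at about 15% in these data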;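 note: inhibitors block active-site labeling by the probe so polarization falls; 0% = PAD4 with probe and DMSO and 100% = probe without PAD4 enzyme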
# The depositor's hits bear a star; · = no result given.
SMILES,RBBP9 inhibitor,LYPLA1 counter,PAD4 FP inh,Fam108B inh,PME-1 primary,LYPLA2 inh,PAD4 confirm
CCc1nnc(N/N=C/c2c(Cl)cccc2Cl)n1N,-6.1,1.2,21.3*,6.1,2.4,1.4,2.1
CC(=O)C1=C(O)C(=O)N(c2ccc(S(N)(=O)=O)cc2)C1c1cccc([N+](=O)[O-])c1 (stereo not drawn),-11.2,-0.1,0.2,1.4,3.7,0.9,·
O=C(O)c1cc(C(=O)O)cc(-c2ccc(/C=c3/sc4nc5ccccc5n4c3=O)o2)c1,-3.8,·,·,·,·,·,·
[S-]C(=Nc1ccc(Cl)cc1)N[n+]1ccccc1,-3.1,0.2,3.9,-5.6,6.5,4.9,·
CCCC(=O)N(c1ccc2oc(=O)sc2c1)S(=O)(=O)c1ccccc1,2.4,-1.0,22.2*,1.6,-0.2,7.4,6.4
COC(=O)c1ccc(NC(=O)CSC2=NCCN2)cc1,-6.4,-2.0,18.0*,2.7,-7.0,-6.6,29.8*
C/C(=N/NC(=O)CNC(=O)C1COc2ccccc2O1)c1ccc([N+](=O)[O-])cc1 (stereo not drawn),·,-0.6,-1.9,-2.3,-2.0,8.2,·
CCCCn1nc(C(=O)N(C)CC(=O)Nc2ccc(F)c(F)c2F)ccc1=O,·,·,-1.5,·,·,·,·
O=C1c2ccccc2C(=O)c2[nH]c(=O)[nH]c21,·,-1.6,16.8*,5.5,7.7,-3.1,1.9
O=C1c2ccccc2[C@@H]2C[C@H]3O[C@H]3CCN12,·,·,2.0,·,·,·,·
CNC(=S)N/N=C/c1c(Cl)cccc1Cl,-3.4,-3.0,0.6,-1.6,-2.3,1.4,·
Cc1cc2ccccc2n1CCNC(=O)COc1ccccc1,·,-0.6,23.1*,4.6,-9.4,0.4,8.8
CC(=O)C1=C(O)C(=O)N(CC(=O)O)C1c1ccccc1Cl (stereo not drawn),-6.1,1.1,20.2*,0.5,0.4,-3.2,4.5
N#CC12COC3(CCCCC3C1(C#N)C#N)OC2=N (stereo not drawn),-4.6,5.3,22.1*,-2.6,12.4,13.7,3.7
CC(C)C(c1nnnn1Cc1cccs1)N1CCN(c2ccccc2)CC1 (stereo not drawn),-1.1,0.4,-1.7,2.9,4.9,0.3,·
CC(=O)c1ccc(S(=O)(=O)N2CCN(C)CC2)cc1,-15.7,-0.9,-5.3,0.2,2.2,5.1,·
CCc1nnc(N/N=C/c2cccs2)n1N,-3.5,0.5,33.8*,1.4,-1.5,-5.4,-6.0
